Laboratory results published in ChEMBL document CHEMBL1123002, “Resolution of 5,6-dihydroxy-2-(N,N-di-n-propylamino)tetralin in relation to the structural and stereochemical requirements for centrally acting dopamine agonists” (J Med Chem, 1985).

Key:
[1] = tested on: Rattus norvegicus; test: In vivo dopaminergic activity was assessed by scoring stereotyped behavior in rats at dose 10 umol/kg; assay type: functional
Procedure, shortened: (§1)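 Rats dosed ip with drug in saline containing 0.1% sodium bisulfite. Stereotyped behaviour scored over 30 min after injection by a published rating method.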

[2] = target: Dopamine receptor; test: Inhibitory activity against [3H]NPA binding (0.45) to dopamine receptor in striata of female wistar rats; assay type: protein assay
Procedure, shortened: (§2)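 Rat striatal membranes prepared in 15 mM Tris-HCl with 1 mM EDTA and 0.01% ascorbate, pH 7.5, washed by repeated 35000g spins. Incubated in triplicate for 30 min at 25 °C with 0.46 nM [³H]NPA and competitor over 10⁻¹¹–10⁻⁵ M. Nonspecific binding defined with 10⁻⁶ M (+)-butaclamol. Bound label collected on GF/B filters and counted by scintillation. IC50 from log-probit analysis of at least three determinations.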

[3] = tested on: Rattus norvegicus; test: In vivo dopaminergic activity was assessed by measuring the decrease of DA […] levels in rat brain at dose 10 umol/kg; assay type: functional; set-up: scale not given: the % may be the effect or the level left
Procedure, shortened: (§3)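 Female Wistar-derived rats (160–220 g) given drug ip in saline with 0.1% sodium bisulfite. Killed by decapitation 40 min later. Striata dissected, frozen on dry ice, stored at -80 °C, then homogenized in 0.1 M perchloric acid and centrifuged. DA, HVA and DOPAC in the supernatant measured by Sephadex G10 cleanup and reverse-phase HPLC with amperometric detection, compared against controls.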

[4] = tested on: Rattus norvegicus; test: In vivo dopaminergic activity was assessed by measuring the decrease of DA metabolite (HVA) levels in rat brain at dose 10 umol/kg; assay type: functional; set-up: scale not given: the % may be the effect or the level left; procedure, shortened: as §3
[5] = tested on: Rattus norvegicus; test: In vivo dopaminergic activity was assessed by scoring stereotyped behavior in rats at dose 0.5 umol/kg; assay type: functional; procedure, shortened: as §1
[6] = tested on: Rattus norvegicus; test: In vivo dopaminergic activity was assessed by measuring the decrease of DA metabolite (DOPAC) levels in rat brain at dose 0.5 umol/kg; assay type: functional; set-up: scale not given: the % may be the effect or the level left; procedure, shortened: as §3
[7] = tested on: Rattus norvegicus; test: In vivo dopaminergic activity was assessed by measuring the decrease of DA metabolite (DOPAC) levels in rat brain at dose 5 umol/kg; assay type: functional; set-up: scale not given: the % may be the effect or the level left; procedure, shortened: as §3
[8] = tested on: Rattus norvegicus; test: In vivo dopaminergic activity was assessed by measuring the decrease of DA […] levels in rat brain at dose 5 umol/kg; assay type: functional; set-up: scale not given: the % may be the effect or the level left; procedure, shortened: as §3
[9] = tested on: Rattus norvegicus; test: In vivo dopaminergic activity was assessed by measuring the decrease of DA metabolite (HVA) levels in rat brain at dose 0.5 umol/kg; assay type: functional; set-up: scale not given: the % may be the effect or the level left; procedure, shortened: as §3
[10] = tested on: Rattus norvegicus; test: In vivo dopaminergic activity was assessed by measuring the decrease of DA metabolite (DOPAC) levels in rat brain at dose 10 umol/kg; assay type: functional; set-up: scale not given: the % may be the effect or the level left; procedure, shortened: as §3
[11] = tested on: Rattus norvegicus; test: In vivo dopaminergic activity was assessed by measuring the decrease of DA […] levels in rat brain at dose 0.5 umol/kg; assay type: functional; set-up: scale not given: the % may be the effect or the level left; procedure, shortened: as §3
[12] = tested on: Rattus norvegicus; test: In vivo dopaminergic activity was assessed by scoring stereotyped behavior in rats at dose 5 umol/kg; assay type: functional; procedure, shortened: as §1
[13] = tested on: Rattus norvegicus; test: In vivo dopaminergic activity was assessed by measuring the decrease of DA metabolite (HVA) levels in rat brain at dose 5 umol/kg; assay type: functional; set-up: scale not given: the % may be the effect or the level left; procedure, shortened: as §3
[14] = tested on: Rattus norvegicus; test: In vivo dopaminergic activity was assessed by measuring the decrease of DA metabolite (HVA) levels in rat brain at dose 0.25 umol/kg; assay type: functional; set-up: scale not given: the % may be the effect or the level left; procedure, shortened: as §3
[15] = tested on: Rattus norvegicus; test: In vivo dopaminergic activity was assessed by scoring stereotyped behavior in rats at dose 0.25 umol/kg; assay type: functional; procedure, shortened: as §1
[16] = tested on: Rattus norvegicus; test: In vivo dopaminergic activity was assessed by measuring the decrease of DA […] levels in rat brain at dose 0.25 umol/kg; assay type: functional; set-up: scale not given: the % may be the effect or the level left; procedure, shortened: as §3
[17] = tested on: Rattus norvegicus; test: In vivo dopaminergic activity was assessed by measuring the decrease of DA metabolite (DOPAC) levels in rat brain at dose 0.25 umol/kg; assay type: functional; set-up: scale not given: the % may be the effect or the level left; procedure, shortened: as §3
[18] = target: Dopamine receptor; test: Inhibitory activity against [3H]NPA binding (0.45) to dopamine receptors in striata of female wistar rats; assay type: protein assay; procedure, shortened: as §2

Row | Compound | Stereotypy score [1] | IC50 [2] | Control [3] | Control [4] | Stereotypy score [5] | Control [6] | Control [7] | Control [8] | Control [9] | Control [10] | Control [11] | Stereotypy score [12] | Control [13] | Control [14] | Stereotypy score [15] | Control [16] | Control [17] | IC50 [18]
1 | CCCN(CCC)C1CCc2c(ccc(O)c2O)C1 (single isomer, unassigned; (+)) | 3 | 400 nM | <125.8% | <41.2% | 0 | 93.3% | 68.9% | 115% | 86.5% | <60.1% | 109.4% | 3 | <48.6% |  |  |  |  | 
2 | CCCN(CCC)C1CCc2c(ccc(O)c2O)C1 (single isomer, unassigned; (-)) |  | 2.5 nM |  |  | 4 | <58% |  |  | <42.6% |  | 114.2% |  |  | <42.5% | 4 | 98.4% | <53.7% | 
3 | CCCN(CCC)C1CCc2c(ccc(O)c2O)C1 (racemic) |  |  |  |  |  | 58.5% |  |  | 47.6% |  | 114.9% |  |  | 36.2% |  | 103% | 61% | 4 nM
